From ChEMBL document CHEMBL1149189, “In vitro antimalarial activity of a series of cationic 2,2'-bipyridyl- and 1,10-phenanthrolineplatinum(II) benzoylthiourea complexes” (J Med Chem, 2004)
Where a name gives a salt, the structure may show the parent alone.

What was measured:
[1] = test system: Ferriprotoporphyrin IX
[2] = test system: Ferriprotoporphyrin IX; remark: listed apart in the source
[3] = test system: CHO; assay: In vitro cytotoxicity against CHO cells was determined using MTT colorimetric assay; assay type: functional, cell-based; conditions: Cricetulus griseus
Method in brief: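 Chinese hamster ovary cells; MTT colorimetric read-out. Compounds dissolved as 2 mg/mL stocks in water, then diluted in medium as six serial 10-fold dilutions, final 100 µg/mL to 1 ng/mL. Emetine dihydrochloride as positive control. IC50 from nonlinear dose–response curve fitting; mean ± standard deviation of two independent experiments, each in triplicate.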

Log K [1] | Log K [2] | Structure (SMILES) | other results
2.88 |  | O=[N+]([O-])c1cc2cccnc2c2ncccc12 | 
1.93 |  | CCN(CC)CCN(CCN(CC)CC)C(=S)NC(=O)c1ccccc1 | 
 | No association | Cc1ccnc(-c2cc(C)ccn2)c1 | 
 | No association | O=C(NC(=S)N(CCO)CCO)c1ccccc1 | 
 | No association | c1ccc(-c2ccccn2)nc1 | 

Further lines, the compound ahead of its results:

Structure (SMILES) | Log K [1] | Log K [2] | other results
Cc1ccnc2c1ccc1cccnc12 | 3.22 |  | 
Clc1cc2cccnc2c2ncccc12 | 3.01 |  | 
Cc1cnc2c(ccc3c(C)c(C)cnc32)c1C | 3.32 |  | 
Cc1cc2cccnc2c2ncccc12 | 2.93 |  | 
CC[C@H]1CN2CCc3cc(OC)c(OC)cc3[C@@H]2C[C@@H]1C[C@H]1NCCc2cc(OC)c(OC)cc21 [EMETINE HYDROCHLORIDE] |  |  | IC50 [3]: 0.139 µM
